Data set [1] concerns the target Guanine nucleotide-binding protein G(i) subunit alpha-1 (Homo sapiens) (UniProt P63096). Put plainly: Binding affinity to human Galphai1 expressed in Escherichia coli BL21 assessed as inhibition of [35S]GTPgammaS binding preincubated for 20 mins followed by [35S]GTPgammaS addition measured for 30 mins by liquid scintillation counting analysis. Format: functional. The method in brief: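 Human Gαi1 was expressed from pPAL7 (Profinity eXact construct) in E. coli BL21 and affinity purified. 100 nM Gαi1 was preincubated 20 min at 24 °C with peptide, then 0.5 μM [35S]GTPγS was added for 30 min at 24 °C, in duplicate. Filtration on nitrocellulose was followed by washes in cold Tris/MgCl2/EDTA buffer pH 7.4 and scintillation counting. Nonspecific binding was taken with 100 μM GTPγS; results are percent of specific binding without peptide.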
(In general: GTPγS is a poorly hydrolysed GTP analogue; its binding reports G protein activation.)

Another data set has as its system HEK293. Put plainly: Cytotoxicity against HEK293 GloSensor cells transfected with Galphai1 coupled with alpha-2 adrenoceptor assessed as effect on cell viability at 10 uM. Format: cell-based. The following applies: human, hek293, 10 µM.
For data set [2], the target named is T1, Guanine nucleotide-binding protein G(q) subunit alpha (Homo sapiens) (UniProt P50148).
T1 sequence (whole entry): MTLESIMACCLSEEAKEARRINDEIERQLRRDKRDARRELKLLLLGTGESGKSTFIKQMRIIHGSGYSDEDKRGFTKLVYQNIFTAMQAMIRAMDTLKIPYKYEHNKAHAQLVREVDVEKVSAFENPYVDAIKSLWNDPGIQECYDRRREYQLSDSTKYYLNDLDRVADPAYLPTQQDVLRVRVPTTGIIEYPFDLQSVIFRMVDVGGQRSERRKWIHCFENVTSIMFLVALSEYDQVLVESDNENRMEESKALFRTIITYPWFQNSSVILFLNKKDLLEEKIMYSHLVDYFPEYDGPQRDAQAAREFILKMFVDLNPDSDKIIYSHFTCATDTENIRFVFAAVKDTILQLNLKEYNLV
As to the kind of experiment: Binding affinity to Galphaq (unknown origin) expressed in baculovirus-infected insect Hi5 cells assessed as inhibition of BODIPY FL GTPgammaS binding by measuring fluorescence reduction at 30 to 300 uM preincubated for 30 mins followed by BODIPY FL GTPgammaS addition measured for 60 mins by real time nucleotide exchange assay relative to vehicle-treated control. As to conditions: BTI-TN-5B1-4. The method in brief:
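Gαq was partially purified from baculovirus-infected Hi5 insect cells (5 × MOI, 48 h). 600 nM protein was preincubated 30 min with compound (DMSO ≤1% v/v final) in 10 mM HEPES, 100 mM NaCl, 5 mM MgCl2, 0.1 mM EDTA, pH 7.4. Exchange was started with 250 nM BODIPY FL GTPγS. Endpoint at 60 min vs vehicle; triplicates, three experiments.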

Data on twelve compounds can be found in ChEMBL document CHEMBL3286169, “Development of inhibitors of heterotrimeric Gαi subunits” (Bioorg Med Chem, 2014).

The source made the active and inactive calls. No cut-off for these calls is given here. Peptide text beside a SMILES is read from it.

Chain of Guanine nucleotide-binding protein G(i) subunit alpha-1 (Homo sapiens) (P63096 whole entry): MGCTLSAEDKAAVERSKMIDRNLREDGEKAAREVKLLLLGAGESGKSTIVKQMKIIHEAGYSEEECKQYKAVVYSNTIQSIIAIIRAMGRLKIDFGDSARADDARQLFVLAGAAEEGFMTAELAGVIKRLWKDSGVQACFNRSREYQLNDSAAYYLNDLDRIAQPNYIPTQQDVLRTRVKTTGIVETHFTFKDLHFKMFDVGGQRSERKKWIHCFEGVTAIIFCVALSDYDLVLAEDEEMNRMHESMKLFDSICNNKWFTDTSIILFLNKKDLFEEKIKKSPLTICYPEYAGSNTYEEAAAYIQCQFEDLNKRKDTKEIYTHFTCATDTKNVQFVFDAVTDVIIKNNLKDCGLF

For orientation: inhibition means the share of the control response that was lost under treatment. Take `CSCC[C@H](NC(=O)[C@H](CCCNC(=N)N)NC(=O)[C@H](CCCCN)NC(=O)[C@H](CO)NC(=O)[C@H](CCC(N)=O)NC(=O)[C@H](CO)NC(=O)[C@H](CCCCN)NC(=O)[C@H](C)NC(=O)[C@H](CC(C)C)NC(=O)[C@H](CC(C)C)NC(=O)[C@H](CC(=O)O)NC(=O)[C@H](Cc1ccccc1)NC(=O)[C@H](Cc1ccccc1)NC(=O)[C@H](CC(=O)O)NC(=O)[C@H](CCC(=O)O)NC(=O)[C@H](CCC(=O)O)NC(=O)CNC(=O)[C@H](CCSC)NC(=O)[C@@H](N)[C@@H](C)O)C(=O)N[C@@H](CC(=O)O)C(=O)N[C@@H](CC(=O)O)C(=O)N[C@@H](CCC(N)=O)C(=O)N[C@@H](CCCNC(=N)N)C(=O)N[C@H](C(=O)N[C@@H](CC(=O)O)C(=O)N[C@@H](CC(C)C)C(=O)N[C@@H](C)C(=O)N[C@@H](CCCCN)C(N)=O)C(C)C` (H-TMGEEDFFDLLAKSQSKRMDDQRVDLAK-NH2): the inhibition result in data set [1] was “Active”.

On to `O=[N+]([O-])[C-](/C=N/C1CCCCC1)/C=N/C1CCCCC1`, for which the Activity entry with HEK293 is on record as “Non-toxic”. Besides, in data set [2], the inhibition was found to be 32%.

With `CC1=CC(C)(C)NC(Nc2nc(-c3ccccc3)c3ccccc3n2)=N1`, in the data set on HEK293, the Activity entry is given as “Toxic”. The inhibition in data set [2] is < 10%.

On to `CCC[C@H]1C[C@](C)(C(=O)CNc2ccccn2)OC1=O`, for which, in data set [2], the inhibition was < 10%.

Take `CCc1ccc2c(C)nc(NC3=NC(C)(C)CC(C)=N3)nc2c1`: the Activity entry in the data set with HEK293 was “Non-toxic”. Also, in data set [2], the inhibition was determined as 50%.

For `C/C(=N\c1ccc(O)cc1)c1sc2ccccc2c1O`, the inhibition in data set [2] was < 10%.

Consider `Cc1nc(NC(=O)NCCC2=CSC3=NCCCN23)nn1C`, for which the inhibition in data set [2] came to 27%.

For `Cc1cccc(N[C@@]2(C(F)(F)F)NC(c3ccccc3)=NC2=O)n1`, the inhibition in data set [2] is 25%.

In the case of `C1=C(/N=C/c2ccccc2)[N+](Cc2ccccc2)=CCO1`, the inhibition in data set [2] is < 10%.

For the compound `SC1=C2CCCCC2=[N+](C[C@@H]2CCCO2)[C@@H](c2ccccc2)N1`, in data set [2], the inhibition is < 10%.

Take `CC(=O)/C(=C(\C)O)[C@@H]1c2ccccc2O[C@H](C(F)(F)F)[C@@H]1[N+](=O)[O-]`: the inhibition in data set [2] was determined as 35%.

Take `CC(=O)C1=C(C)NC(C(C#N)C#N)=C(C#N)[C@H]1c1ccccc1`: the inhibition in data set [2] turned out to be 40%.
